Results taken from ChEMBL document CHEMBL1921669, “In vivo PET imaging of histone deacetylases by 18F-suberoylanilide hydroxamic acid (18F-SAHA)” (J Med Chem, 2011).

Assays:
Kidney = test: Biodistribution in C57BL/6 mouse kidney at 241 +/- 18 uCi, iv; type: ADME, organism-based; conditions: in vivo
Method in brief: (§1)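 Six C57BL/6 mice got the 18F tracer by tail-vein iv injection. Groups were sacrificed at 1 h (n = 3) and 3 h (n = 3) after dosing. Tissues were excised and weighed, and 18F activity was counted by gamma counter. Values are expressed as % injected dose per gram of tissue.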

Liver = test: Biodistribution in C57BL/6 mouse liver at 241 +/- 18 uCi, iv; type: ADME, organism-based; conditions: in vivo; method in brief: as §1
Nucleic Acid [1] = test: Ratio of drug uptake in tumor to muscle in human A2780 cells xenografted Nu/Nu mouse at 2 mg in 100 uL of 60% PEG400 40% water, ip administered as 2 dose every 24 hrs interval measured after 3 hrs of post last dose by PET-CT analysis; type: ADME, organism-based; conditions: in vivo
Method in brief: (§2)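 Nu/Nu mice (n = 5) bearing subcutaneous flank A2780 human ovarian cancer xenografts (10⁶ cells in Matrigel per flank), imaged 10 days after implantation. ¹⁸F-labelled tracer PET-CT under isoflurane anaesthesia (1.5%, O₂ 2 L/min), each acquisition ~80 min. […] Read-out: tumor/muscle uptake ratio.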

Mus musculus [2] = test: Biodistribution in C57BL/6 mouse whole blood at 243 +/- 25 uCi, iv using 10% DMSO, 90% water formulation; type: ADME, organism-based; conditions: in vivo
Method in brief: (§3)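 The 18F tracer was given to C57BL/6 mice by tail-vein iv bolus, n = 3 per vehicle. Vehicles were 60% PEG400 in water, 10% DMSO in water, or 20% DMAC:Solutol (1:1) in saline. Serial retro-orbital blood was drawn into tared capillary tubes, weighed and gamma-counted to give the blood time-activity curve.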

Mus musculus [3] = test: Biodistribution in C57BL/6 mouse whole blood at 243 +/- 25 uCi, iv using […] dimethylacetamide, 10% Solutol HS15, 80% PBS formulation; type: ADME, organism-based; conditions: in vivo; method in brief: as §3
Heart = test: Biodistribution in C57BL/6 mouse heart at 241 +/- 18 uCi, iv; type: ADME, organism-based; conditions: in vivo; method in brief: as §1
Mus musculus [4] = test: Biodistribution in C57BL/6 mouse thymus at 241 +/- 18 uCi, iv; type: ADME, organism-based; conditions: in vivo; method in brief: as §1
Brain = test: Biodistribution in C57BL/6 mouse brain at 241 +/- 18 uCi, iv; type: ADME, organism-based; conditions: in vivo; method in brief: as §1
Mus musculus [5] = test: Biodistribution in human A2780 cells xenografted Nu/Nu mouse tumor at 2 mg in 100 uL of 60% PEG400 40% water, ip by PET-CT analysis; type: ADME, organism-based, Neoplasm; conditions: in vivo, TDE = time-dependent effect
Method in brief: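 Nu/Nu mice (n = 5) carried subcutaneous A2780 human ovarian cancer implants (10⁶ cells in Matrigel per flank) and were imaged 10 days later under isoflurane 1.5%. The 18F tracer was scanned by PET-CT (about 80 min acquisition) before and after competition. […] Read-out was the tumor/muscle ratio.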

[6] = Initial half life in iv dosed mouse plasma; type: ADME, organism-based; conditions: read-out: alphat1/2
Blood = test: Biodistribution in C57BL/6 mouse blood at 241 +/- 18 uCi, iv; type: ADME, organism-based; conditions: in vivo; method in brief: as §1
Nucleic Acid [7] = test: Ratio of drug uptake in tumor to muscle in human A2780 cells xenografted Nu/Nu mouse at 2 mg in 100 uL of 60% PEG400 40% water, ip after 3 hrs by PET-CT analysis; type: ADME, organism-based; conditions: in vivo; method in brief: as §2
Mus musculus [8] = test: Biodistribution in C57BL/6 mouse whole blood at 243 +/- 25 uCi, iv using 60% PEG400, 40% water formulation; type: ADME, organism-based; conditions: in vivo; method in brief: as §3
Histone deacetylase 3 = Histone deacetylase 3 (Homo sapiens, UniProt O15379); test: Inhibition of human recombinant full-length HDAC3 using fluorophore conjugated substrate by fluorescence assay
[9] = molecular target: T1, Protein deacetylase HDAC6 (Homo sapiens, UniProt Q9UBN7); test: Inhibition of human recombinant full-length HDAC6 using fluorophore conjugated substrate by fluorescence assay
T1 sequence (Q9UBN7 whole entry): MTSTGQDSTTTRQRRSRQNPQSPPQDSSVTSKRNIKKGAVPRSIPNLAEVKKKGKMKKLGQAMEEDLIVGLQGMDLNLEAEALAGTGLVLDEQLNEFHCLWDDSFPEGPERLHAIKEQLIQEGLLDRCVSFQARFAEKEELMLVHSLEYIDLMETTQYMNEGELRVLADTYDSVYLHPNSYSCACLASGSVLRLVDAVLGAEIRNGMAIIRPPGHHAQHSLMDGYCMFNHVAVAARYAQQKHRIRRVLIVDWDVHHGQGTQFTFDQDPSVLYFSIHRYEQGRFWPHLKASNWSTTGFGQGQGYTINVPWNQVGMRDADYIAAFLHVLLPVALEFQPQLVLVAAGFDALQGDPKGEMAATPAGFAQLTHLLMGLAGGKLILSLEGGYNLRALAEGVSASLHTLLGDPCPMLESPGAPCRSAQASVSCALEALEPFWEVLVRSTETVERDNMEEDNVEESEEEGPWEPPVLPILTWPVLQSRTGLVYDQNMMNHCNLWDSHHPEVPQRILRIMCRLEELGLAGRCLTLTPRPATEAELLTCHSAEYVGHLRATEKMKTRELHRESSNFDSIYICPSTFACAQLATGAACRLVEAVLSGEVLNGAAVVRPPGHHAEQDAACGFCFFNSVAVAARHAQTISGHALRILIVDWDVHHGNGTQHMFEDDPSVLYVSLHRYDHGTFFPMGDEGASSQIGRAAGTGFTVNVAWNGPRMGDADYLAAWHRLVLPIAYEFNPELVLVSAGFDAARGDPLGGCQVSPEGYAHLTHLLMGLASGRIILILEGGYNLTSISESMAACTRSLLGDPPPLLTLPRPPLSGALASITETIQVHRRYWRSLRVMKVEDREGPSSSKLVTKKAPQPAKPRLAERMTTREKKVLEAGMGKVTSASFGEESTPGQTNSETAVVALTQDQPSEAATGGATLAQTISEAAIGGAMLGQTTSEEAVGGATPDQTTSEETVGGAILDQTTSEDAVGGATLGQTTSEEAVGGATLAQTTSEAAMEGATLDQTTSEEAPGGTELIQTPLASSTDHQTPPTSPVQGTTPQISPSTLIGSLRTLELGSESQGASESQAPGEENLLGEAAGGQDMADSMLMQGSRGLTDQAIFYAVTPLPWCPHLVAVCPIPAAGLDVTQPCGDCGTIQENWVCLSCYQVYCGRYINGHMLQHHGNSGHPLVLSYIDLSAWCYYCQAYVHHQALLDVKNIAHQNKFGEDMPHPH

Histone deacetylase 1 = Histone deacetylase 1 (Homo sapiens, UniProt Q13547); test: Inhibition of human recombinant full-length HDAC1 using fluorophore conjugated substrate by fluorescence assay
Histone deacetylase 2 = Histone deacetylase 2 (Homo sapiens, UniProt Q92769); test: Inhibition of human recombinant full-length HDAC2 using fluorophore conjugated substrate by fluorescence assay
Histone deacetylase 2, sequence (Q92769 whole entry): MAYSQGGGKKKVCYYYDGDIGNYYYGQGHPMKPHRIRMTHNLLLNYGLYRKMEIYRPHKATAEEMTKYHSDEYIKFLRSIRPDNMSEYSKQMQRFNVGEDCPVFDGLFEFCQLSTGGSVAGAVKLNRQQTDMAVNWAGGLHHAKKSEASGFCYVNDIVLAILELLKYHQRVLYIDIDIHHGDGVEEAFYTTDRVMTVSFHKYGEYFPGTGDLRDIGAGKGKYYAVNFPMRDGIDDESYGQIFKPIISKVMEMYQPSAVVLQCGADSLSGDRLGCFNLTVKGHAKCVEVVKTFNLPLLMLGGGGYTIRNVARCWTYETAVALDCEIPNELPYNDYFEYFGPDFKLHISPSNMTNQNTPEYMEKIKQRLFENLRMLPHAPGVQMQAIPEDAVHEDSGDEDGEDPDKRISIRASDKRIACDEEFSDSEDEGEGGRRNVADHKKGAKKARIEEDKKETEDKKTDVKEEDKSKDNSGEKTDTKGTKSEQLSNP

Histone deacetylase 3, sequence (O15379 whole entry): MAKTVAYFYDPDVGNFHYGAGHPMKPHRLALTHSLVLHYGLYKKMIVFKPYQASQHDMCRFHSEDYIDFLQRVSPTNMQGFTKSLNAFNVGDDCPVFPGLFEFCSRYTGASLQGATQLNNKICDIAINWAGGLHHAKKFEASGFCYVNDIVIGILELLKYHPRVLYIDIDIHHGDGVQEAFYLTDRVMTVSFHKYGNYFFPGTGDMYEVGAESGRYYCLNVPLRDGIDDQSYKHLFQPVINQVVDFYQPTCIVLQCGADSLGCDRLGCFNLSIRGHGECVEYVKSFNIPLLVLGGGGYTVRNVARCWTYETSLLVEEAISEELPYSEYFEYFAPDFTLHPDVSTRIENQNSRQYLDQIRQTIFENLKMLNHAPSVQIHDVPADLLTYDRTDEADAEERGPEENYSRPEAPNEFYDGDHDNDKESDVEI
Histone deacetylase 1, sequence (Q13547 whole entry): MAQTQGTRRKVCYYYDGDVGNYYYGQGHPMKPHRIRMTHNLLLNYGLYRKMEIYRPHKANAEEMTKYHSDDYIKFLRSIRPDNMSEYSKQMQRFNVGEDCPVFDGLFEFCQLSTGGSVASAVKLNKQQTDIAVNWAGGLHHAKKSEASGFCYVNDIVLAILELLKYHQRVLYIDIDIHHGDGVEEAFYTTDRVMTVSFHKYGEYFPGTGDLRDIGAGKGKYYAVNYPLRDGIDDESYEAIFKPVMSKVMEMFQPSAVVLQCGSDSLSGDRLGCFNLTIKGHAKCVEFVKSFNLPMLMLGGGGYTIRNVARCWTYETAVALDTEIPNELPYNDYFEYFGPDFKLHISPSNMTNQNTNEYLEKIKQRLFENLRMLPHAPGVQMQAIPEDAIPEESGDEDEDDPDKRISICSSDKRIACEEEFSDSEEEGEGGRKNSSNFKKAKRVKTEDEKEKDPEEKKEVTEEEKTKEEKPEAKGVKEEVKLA

Row | Drug uptake (Kidney) | Drug uptake (Liver) | Ratio (Nucleic Acid [1]) | Drug uptake (Mus musculus [2]) | Drug uptake (Mus musculus [3]) | Drug uptake (Heart) | Drug uptake (Mus musculus [4]) | Drug uptake (Brain) | Drug uptake (Mus musculus [5]) | half-life [6] | Drug uptake (Blood) | Ratio (Nucleic Acid [7]) | Drug uptake (Mus musculus [8]) | IC50 (Histone deacetylase 3) | IC50 [9] | IC50 (Histone deacetylase 1) | IC50 (Histone deacetylase 2) | SMILES
1 | Active | Active | 1.3 | 3 % ID/g | 6 % ID/g | Active | Active | Active | tde | < 1 min | Active | 1.7 | < 1 % ID/g | – | – | – | – | O=C(CCCCCCC(=O)Nc1ccc([18F])cc1)NO
2 | – | – | – | – | – | – | – | – | – | – | – | – | – | 23.9 nM | 50.2 nM | 9 nM | 12.7 nM | O=C(CCCCCCC(=O)Nc1ccc([19F])cc1)NO
